Assay outcomes (PubChem BioAssay)
core dimer inh: inhibitors of HCV core protein dimerization, primary screen, biochemical, TR-FRET, high-throughput | TR-FRET GST/Flag-core106 dimerization, 1536-well | inhibition, % at 5 µM | 300,000 tested, 0.33% active | AID 1899, 2009;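 active means inhibition above the mean of all tested compounds plus 3 SD, set per screening campaign, cut at about 45% in these data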
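Assay system: Tagged HCV core106 pair (GST and Flag) | Buffer or medium: KF-containing HEPES buffer, pH 7.45, DTT, CHAPS, BSA | Also added: Eu donor and XL665 acceptor anti-tag antibodies | Dosing: One concentration, 5 µM, in 0.5% DMSO | Timing: 4 h at 22.5 °C | Technique: TR-FRET 671 and 617 nm emission | Repeats: Singlicate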
HCV NS3 hel inh: inhibitors of HCV NS3 helicase, primary screen, biochemical, Cy5 molecular beacon fluorescence; 290,000 tested, 0.56% active; inhibition, % at 10.9 µM; NS3 helicase DNA unwinding; Hepatitis C virus NS3 helicase;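 active means inhibition above the mean of all tested compounds plus 3 SD, set per campaign, cut at about 35% in these data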;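 further: 0% = DMSO wells and 100% = thioflavine S control wells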
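test system = hepatitis C virus NS3 helicase domain fragment enzyme | reagent = annealed dual-labelled DNA beacon duplex, ATP-started | times = 1 h at 25 °C | detection = Cy5 fluorescence, 0 and 60 min reads | read-out basis = percent inhibition from t60/t0 fluorescence ratio | control set = DMSO and thioflavine S | replication = one well per compound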
ZTA counter: ZTA (EBV) inhibition in EBNA-1 counter-screen. P03206. 320,000 tested, 0.15% active. inhibition, % at 11 µM. ZTA-DNA binding, fluorescence polarization; in the data active means inhibition above about 33%
Target sequence (P03206 whole entry, looked up): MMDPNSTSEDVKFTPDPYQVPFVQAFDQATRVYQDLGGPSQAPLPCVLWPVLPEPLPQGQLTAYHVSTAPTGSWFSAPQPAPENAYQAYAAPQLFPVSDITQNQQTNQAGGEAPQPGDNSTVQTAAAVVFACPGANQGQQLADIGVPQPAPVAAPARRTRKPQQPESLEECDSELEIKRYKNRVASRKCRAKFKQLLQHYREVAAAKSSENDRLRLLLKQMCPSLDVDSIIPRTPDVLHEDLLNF
UBC9 SUMO inh: inhibitors of in vitro SUMOylation cascade, primary screen, biochemical, HTRF, uHTS; HTRF SUMOylation assay, SAE1/SAE2 + UBC9; inhibition, % at 35 µM; 290,000 tested, 0.36% active; AID 2006, 2009; in the data active means inhibition above about 50%, passing the limit was not always enough
Target sequence (P63279 whole entry, looked up): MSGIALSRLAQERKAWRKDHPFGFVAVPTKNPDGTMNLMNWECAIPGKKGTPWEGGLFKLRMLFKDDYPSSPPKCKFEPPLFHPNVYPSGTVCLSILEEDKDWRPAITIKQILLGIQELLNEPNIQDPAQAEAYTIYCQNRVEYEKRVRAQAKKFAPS
EBNA-1 inhibitor: EBNA-1 DNA-binding inhibitors, primary screen, biochemical, fluorescence polarization. inhibition, % at 14.8 µM. 300,000 tested, 0.34% active; in the data active means inhibition above about 28%
* hit, by the source's call; / = no result given. In the library only some 1.4% were active in any assay of this set; here they are far more common.

SMILES	core dimer inh	HCV NS3 hel inh	ZTA counter	UBC9 SUMO inh	EBNA-1 inhibitor
COc1ccc(-c2cc(-c3ccccc3)n3ncnc3n2)cc1	13	-5	-6	53*	-8
Cc1ccc(NC(=O)CSCC(=O)N(C)CC(=O)Nc2cccc3ccccc23)cc1	0	/	-16	/	-19
CCCc1ccc(C(=O)NC(=O)c2ccccc2O)cc1	1	-2	3	-2	0
Cc1oc(-c2ccc(Cl)cc2)cc1-c1nn2c(-c3ccoc3C)nnc2s1	84*	42*	10	60*	23
Cc1cc(N)ccc1-n1c(C)ccc1C	-2	-3	55*	20	29*
COc1cc(NC(=O)c2ccccc2)c(OC)cc1NC(=O)Cc1cccs1	67*	11	-4	29	-8
COCCn1cnc2c1c(=O)n(CC(=O)Nc1cc(C)on1)c(=O)n2Cc1ccccc1	-6	4	-26	22	0
O=C(CNc1cccc2ccccc12)N/N=C/C=C/c1ccco1	-5	-2	3	98*	-2
N#CCC(=O)N/N=C/c1c(-c2ccccc2)n(-c2ccccc2)c2ccccc12	28	-14	0	6	16
O=C(CCCN1C(=O)/C(=C\c2ccco2)SC1=S)Nc1ccc2ccccc2c1	46*	21	11	22	-2
O=C(/C=C/c1cn(-c2ccccc2)nc1-c1cccnc1)c1ccco1	62*	-7	-3	11	-2
Cc1ccc(-c2nnc(-c3ccccc3)o2)cc1	6	3	0	-17	3
CCOc1ccccc1NC(=O)CN1CCN(Cc2ccccc2)CC1	-2	0	5	13	7
COc1ccccc1/C=N/NC(=O)c1ccc(CN2C(=O)c3cccc4cccc2c34)cc1	18	0	-6	59*	1
Cc1c(O)ccc2c(CC(=O)N[C@@H](Cc3c[nH]c4ccccc34)C(=O)O)cc(=O)oc12	-3	17	8	17	-3
O=c1cc(-c2ccccc2Cl)oc2cccc(O)c12	-3	3	14	1	15
NS(=O)(=O)c1ccc(CCNC(=O)c2ccc(Cl)s2)cc1	0	9	1	0	-3
Cc1ccc(/C=c2\sc3nc(-c4ccco4)nn3c2=O)o1	62*	25	1	80	-4
CC(=O)c1cnc2nc(SCc3cccc(C)c3)nn2c1C	0	-3	4	2	2
CN(Cc1ccccc1)S(=O)(=O)c1ccc(Cl)c(C(=O)NCc2ccncc2)c1	-7	/	-7	/	-1
N#CC1=C(N)SC(C(=O)c2ccccc2)C1c1cccs1 (stereo not drawn)	-3	27	-10	15	-5
CCCCCc1nnc(NC(=O)Cc2cccs2)s1	71*	9	-19	13	-3
Cc1ccc(NC(=O)CN2C(=O)S/C(=C/c3ccc(-c4cc(C(=O)O)ccc4C)o3)C2=O)cc1C	9	20	-20	84*	-6
CCCn1c(CCC(=O)O)ccc1-c1ccc(OC)cc1	46*	21	5	7	7
Cc1ccc(C)c(C(C)NC(=S)NCc2ccc(F)cc2)c1 (stereo not drawn)	2	2	-14	0	-6
SMILES	core dimer inh	HCV NS3 hel inh	ZTA counter	UBC9 SUMO inh	EBNA-1 inhibitor
O=c1cc(CSc2n[nH]c(-c3ccncc3)n2)nc2sccn12	53*	2	8	6	14
CCOC(=O)Cn1c2ccc(OC)cc2c2nc3ccccc3nc21	4	8	7	54*	0
CCc1ccc(NC(=O)C(CC)Sc2nc3cc4c(cc3c(=O)n2Cc2ccco2)OCO4)cc1 (stereo not drawn)	8	5	7	54*	27
CCCOc1ccc(N2C(=O)CC(N3CCN(c4ccc([N+](=O)[O-])cc4)CC3)C2=O)cc1 (stereo not drawn)	3	-27	18	-1	-2
O=C(OCc1ccco1)c1ccc(S(=O)(=O)N2CCCCC2)cc1	80*	16	14	-2	-2
Cc1cccc(N2CCN(S(=O)(=O)c3cc4c(cc3Cl)NC(=O)CO4)CC2)c1C	17	-13	-9	8	-4
CC(C)c1ccc(N(CCc2ccccn2)C(=O)C(C)(C)C)cc1	-3	/	-10	/	-5
COCCn1cnnc1SCC(=O)c1ccc(S(=O)(=O)N2CCCC2)cc1	54*	-1	-2	21	-8
Cc1ccc(-c2nc3s/c(=C\c4ccco4)c(=O)n3n2)cc1	33	17	-6	48	-5
O=C(N/N=C/c1ccc(OCC(=O)N2CCOCC2)cc1)c1ccccc1Cl	-1	4	4	19	-1
O=C(O)c1ccc(S(=O)(=O)N(Cc2ccccc2)Cc2ccccc2)cc1	11	14	14	5	8
Cc1cccc(-c2nsc(SCC(=O)NCC3CCCO3)n2)c1 (stereo not drawn)	3	-4	21	-16	2
CC(=O)c1c(C)n(-c2ccccc2Br)c2ccc(O)cc12	/	0	/	18	/
Cc1ccc(CNC(=O)C2CC(=O)N(C3CCCC3)C2)cc1 (stereo not drawn)	/	/	9	/	/
CCc1ccc(/C=C2\Oc3cc(OS(C)(=O)=O)ccc3C2=O)cc1	5	4	14	-10	-13
CC(=O)c1ccccc1NC(=O)COC(=O)CN1C(=O)C2CCCCC2C1=O (stereo not drawn)	/	/	-10	/	/
Cn1c(-c2ccc(C=O)s2)nc2c3ccccc3c3ccccc3c21	-58	12	-5	97*	15
COc1ccc(CCC(=O)OCc2csc(CC(=O)Nc3ccccc3C)n2)cc1	3	-22	-9	19	5
O=C(N/N=C\C=C\c1ccco1)c1cc(-c2ccc3ccccc3c2)n[nH]1	-1	18	-6	51*	-14
O=C1CC(N2C(=O)/C(=C/C=C/c3ccccc3)SC2=S)C(=O)N1c1ccccc1 (stereo not drawn)	51*	10	-7	20	-11
COc1ccc2nc(/C(C#N)=C\c3ccc(C(=O)O)cc3)[nH]c2c1	-7	4	6	52*	11
COc1ccc(NC(=O)Cn2c(=O)n(-c3ccccc3)c(=O)c3sccc32)c(OC)c1	1	0	0	5	-12
Cc1ccc2nc(-c3ccc(NC(=O)COC(=O)c4ccc(Br)o4)cc3)sc2c1	11	3	4	22	35*
O=C(NNS(=O)(=O)c1ccc(Cl)cc1)c1ccc(S(=O)(=O)N2CCCCC2)cc1	-9	2	2	-8	15
Cc1cccc(N2CC(C(=O)Nc3nnc(SCC(=O)NCC4CCCO4)s3)CC2=O)c1 (stereo not drawn)	65*	20	-3	5	-7
